Experimental data as given in ChEMBL document CHEMBL1629654, “Breakthrough Aspergillus fumigatus and Candida albicans double infection during caspofungin treatment: laboratory characteristics and implication for susceptibility testing” (2009).
Converted amounts (≈) assume the structure as drawn. The source made the active and inactive calls. The calls are words filed in the database; no cut-off is given here. *1 amine or outer side, *2 acyl side, *3 side chain or, on linkers, in order; H or OH if unused. Where a SMILES comes first, the peptide text is derived from it. Bridges are numbered along the chain shown (N, C = ends). [ ]: non-standard residue; d: D form. The star is where a group is joined. pTerphenylCO(4''-OnC5H11) = CCCCCOc1ccc(-c2ccc(-c3ccc(C(=O)*)cc3)cc2)cc1; Orn(4R-OH,5R-OH) = O=C([C@H](C[C@@H](O)[C@@H](O)N[*:3])N[*:1])[*:2]; hTyr(3S-OH,4S-OH) = N[C@H](C(=O)O)[C@H](O)[C@@H](O)c1ccc(O)cc1; Pro(3S-OH,4S-Me) = C[C@H]1CN[C@H](C(=O)O)[C@H]1O; Hyp = O=C(O)[C@@H]1C[C@@H](O)CN1

Experiments:
Candida albicans [1] = assay: Antimicrobial activity against Candida albicans isolate R after 48 hrs by Etest; type: functional
Outline: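 Etest on RPMI 1640 agar with 2% glucose, performed according to the manufacturer's recommendations.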

Candida albicans [2] = assay: Antimicrobial activity against Candida albicans isolate C after 48 hrs by Etest; type: functional
Outline: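 Etest on RPMI 1640 agar with 2% glucose, run per the manufacturer's instructions. Index and control clinical blood isolates were tested in parallel.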

Candida albicans [3] = assay: Antimicrobial activity against Candida albicans isolate R at 25 ug/ml grown on Muller-Hinton agar medium after 24 hrs by disk diffusion method; type: functional
Outline: (§1)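 Disk diffusion on 90-mm RPMI 1640 with 2% glucose agar or on Mueller-Hinton agar. Plates were swabbed in three directions with a yeast suspension of 1–5 × 10^6 cells/ml. Paper disks (6 mm) held 1, 5 or 25 µg drug. Zone diameters were read at 24 and 48 h; values are means of two experiments.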

Candida albicans [4] = assay: Antimicrobial activity against Candida albicans isolate R at 1 ug/ml grown on RPMI 1640 medium after 48 hrs by disk diffusion method; type: functional; outline: as §1
Candida albicans [5] = assay: Antimicrobial activity against Candida albicans isolate S at 25 ug/ml grown on Muller-Hinton agar medium after 48 hrs by disk diffusion method; type: functional; outline: as §1
Candida albicans [6] = assay: Antimicrobial activity against Candida albicans isolate S at 1 ug/ml grown on RPMI 1640 medium after 24 hrs by disk diffusion method; type: functional; outline: as §1
Candida albicans [7] = assay: Antimicrobial activity against Candida albicans isolate R at 5 ug/ml grown on RPMI 1640 medium after 24 hrs by disk diffusion method; type: functional; outline: as §1
Candida albicans [8] = assay: Antimicrobial activity against Candida albicans isolate S at 1 ug/ml grown on Muller-Hinton agar medium after 48 hrs by disk diffusion method; type: functional; outline: as §1
Candida albicans [9] = assay: Antimicrobial activity against Candida albicans isolate S at 25 ug/ml grown on RPMI 1640 medium after 24 hrs by disk diffusion method; type: functional; outline: as §1
Candida albicans [10] = assay: Antimicrobial activity against Candida albicans isolate C at 0.5 ug/ml after 48 hrs by agar dilution method; type: functional, organism-based
Outline: (§2)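 Sabouraud agar wells contained caspofungin 0, 0.5, 1 or 2 µg/ml, or anidulafungin 0, 0.003, 0.125 or 0.5 µg/ml. Isolates were subcultured 2 days on CHROMagar. Suspensions of 1–5 × 10^6 CFU/ml in sterile water were diluted 1,500-fold, and 5 µl (about 3–15 cells) was spread per well. Growth was scored.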

Candida albicans [11] = assay: Antimicrobial activity against Candida albicans isolate C at 0.003 ug/ml after 48 hrs by agar dilution method; type: functional, organism-based; outline: as §2
Candida albicans [12] = assay: Antimicrobial activity against Candida albicans isolate R after 48 hrs by microdilution method; type: functional
Outline: (§3)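 Broth microdilution in microtiter plates, read spectrophotometrically at 490 nm. MIC taken as the lowest drug dilution giving 50% growth inhibition. C. krusei […] run as control in each run. Read at 24 h and 48 h; trailing growth noted at 48 h.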

Candida albicans [13] = assay: Antimicrobial activity against Candida albicans isolate S at 25 ug/ml grown on RPMI 1640 medium after 48 hrs by disk diffusion method; type: functional; outline: as §1
Candida albicans [14] = assay: Antimicrobial activity against Candida albicans isolate S at 5 ug/ml grown on RPMI 1640 medium after 48 hrs by disk diffusion method; type: functional; outline: as §1
Candida albicans [15] = assay: Antimicrobial activity against Candida albicans isolate R at 0.5 ug/ml after 48 hrs by agar dilution method; type: functional, organism-based; outline: as §2
Candida albicans [16] = assay: Antimicrobial activity against Candida albicans isolate R after 24 hrs by microdilution method; type: functional; outline: as §3
Candida albicans [17] = assay: Antimicrobial activity against Candida albicans isolate R at 1 ug/ml grown on Muller-Hinton agar medium after 48 hrs by disk diffusion method; type: functional; outline: as §1
Candida albicans [18] = assay: Antimicrobial activity against Candida albicans isolate S at 5 ug/ml grown on Muller-Hinton agar medium after 48 hrs by disk diffusion method; type: functional; outline: as §1
Candida albicans [19] = assay: Antimicrobial activity against Candida albicans isolate S at 1 ug/ml grown on RPMI 1640 medium after 48 hrs by disk diffusion method; type: functional; outline: as §1
Candida albicans [20] = assay: Antimicrobial activity against Candida albicans isolate C after 24 hrs by microdilution method; type: functional; outline: as §3
Candida albicans [21] = assay: Antimicrobial activity against Candida albicans isolate C after 48 hrs by EUCAST microdilution method; type: functional
Outline: (§4)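 EUCAST broth microdilution, plates read spectrophotometrically at 490 nm. MIC is the lowest dilution giving 50% growth inhibition. C. krusei […] control included in each run.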

Candida albicans [22] = assay: Antimicrobial activity against Candida albicans isolate R at 1 ug/ml grown on Muller-Hinton agar medium after 24 hrs by disk diffusion method; type: functional; outline: as §1
Candida albicans [23] = assay: Antimicrobial activity against Candida albicans isolate S at 25 ug/ml grown on Muller-Hinton agar medium after 24 hrs by disk diffusion method; type: functional; outline: as §1
Candida albicans [24] = assay: Antimicrobial activity against Candida albicans isolate S at 5 ug/ml grown on Muller-Hinton agar medium after 24 hrs by disk diffusion method; type: functional; outline: as §1
Candida albicans [25] = assay: Antimicrobial activity against Candida albicans isolate R at 1 ug/ml grown on RPMI 1640 medium after 24 hrs by disk diffusion method; type: functional; outline: as §1
Candida albicans [26] = assay: Antimicrobial activity against Candida albicans isolate R at 25 ug/ml grown on RPMI 1640 medium after 48 hrs by disk diffusion method; type: functional; outline: as §1
Candida albicans [27] = assay: Antimicrobial activity against Candida albicans isolate S at 1 ug/ml grown on Muller-Hinton agar medium after 24 hrs by disk diffusion method; type: functional; outline: as §1
Candida albicans [28] = assay: Antimicrobial activity against Candida albicans isolate R after 48 hrs by EUCAST microdilution method; type: functional; outline: as §4
Candida albicans [29] = assay: Antimicrobial activity against Candida albicans isolate R at 5 ug/ml grown on Muller-Hinton agar medium after 24 hrs by disk diffusion method; type: functional; outline: as §1
Candida albicans [30] = assay: Antimicrobial activity against Candida albicans isolate R at 5 ug/ml grown on RPMI 1640 medium after 48 hrs by disk diffusion method; type: functional; outline: as §1
Candida albicans [31] = assay: Antimicrobial activity against Candida albicans isolate R at 25 ug/ml grown on RPMI 1640 medium after 24 hrs by disk diffusion method; type: functional; outline: as §1
Candida albicans [32] = assay: Antimicrobial activity against Candida albicans isolate S at 5 ug/ml grown on RPMI 1640 medium after 24 hrs by disk diffusion method; type: functional; outline: as §1
Candida albicans [33] = assay: Antimicrobial activity against Candida albicans isolate R at 25 ug/ml grown on Muller-Hinton agar medium after 48 hrs by disk diffusion method; type: functional; outline: as §1
Candida albicans [34] = assay: Antimicrobial activity against Candida albicans isolate S infected in NMRI mouse assessed as decrease in kidney bacterial burden at 12 mg/kg, ip measured on day 4; type: functional, organism-based; design: dose 12 mg/kg
Candida albicans [35] = assay: Antimicrobial activity against Candida albicans isolate R at 0.003 ug/ml after 48 hrs by agar dilution method; type: functional, organism-based; outline: as §2
Candida albicans [36] = assay: Antimicrobial activity against Candida albicans isolate R infected in NMRI mouse assessed as decrease in kidney bacterial burden at 12 mg/kg, ip measured on day 4; type: functional, organism-based; design: dose 12 mg/kg
Outline: (§5)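 NMRI mice (26–30 g), seven per group, were inoculated iv on day 0 with C. albicans (1 × 10^5 CFU). They received ip treatment on days 1–3 with anidulafungin 12 mg/kg or fluconazole 50 mg/kg; controls received saline. On day 4, kidneys were homogenised in saline and CFU counted by spot plating of 10-fold dilutions. Results are log10 CFU/ml; detection limit 50 CFU/ml; Mann-Whitney test.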

Candida albicans [37] = assay: Antimicrobial activity against Candida albicans isolate R at 5 ug/ml grown on Muller-Hinton agar medium after 48 hrs by disk diffusion method; type: functional; outline: as §1
Candida albicans [38] = assay: Antimicrobial activity against Candida albicans isolate C after 48 hrs by microdilution method; type: functional; outline: as §3
Candida albicans [39] = assay: Antimicrobial activity against Candida albicans isolate R infected in NMRI mouse assessed as decrease in kidney bacterial burden at 50 mg/kg, ip measured on day 4; type: functional, organism-based; design: dose 50 mg/kg; outline: as §5
Candida albicans [40] = assay: Antimicrobial activity against Candida albicans isolate S infected in NMRI mouse assessed as decrease in kidney bacterial burden at 50 mg/kg, ip measured on day 4; type: functional, organism-based; design: dose 50 mg/kg

## C[C@@H]1[C@H](O)[C@@H](C)/C=C/C=C/C=C/C=C/C=C/C=C/C=C/[C@H](O[C@@H]2O[C@H](C)[C@@H](O)[C@H](N)[C@@H]2O)C[C@@H]2O[C@](O)(C[C@@H](O)C[C@@H](O)[C@H](O)CC[C@@H](O)C[C@@H](O)CC(=O)O[C@H]1C)C[C@H](O)[C@H]2C(=O)O [AMPHOTERICIN B]
Candida albicans [1]
  MIC: 0.25 µg/mL (≈ 0.271 µM)
Candida albicans [2]
  MIC: 0.125 µg/mL (≈ 0.135 µM)

## CCCCCOc1ccc(-c2ccc(-c3ccc(C(=O)N[C@H]4C[C@@H](O)[C@@H](O)NC(=O)[C@@H]5[C@@H](O)[C@@H](C)CN5C(=O)[C@H]([C@@H](C)O)NC(=O)[C@H]([C@H](O)[C@@H](O)c5ccc(O)cc5)NC(=O)[C@@H]5C[C@@H](O)CN5C(=O)[C@H]([C@@H](C)O)NC4=O)cc3)cc2)cc1 [ANIDULAFUNGIN] ({pTerphenylCO(4''-OnC5H11)}-[Orn(4R-OH,5R-OH)]T[Hyp][hTyr(3S-OH,4S-OH)]T[Pro(3S-OH,4S-Me)]; lactam 1-C)
Candida albicans [3]
  inhibition zone (IZ): 6.8 mm
Candida albicans [4]
  inhibition zone (IZ): 7.8 mm
Candida albicans [5]
  inhibition zone (IZ): 13.1 mm
Candida albicans [6]
  inhibition zone (IZ): 13.7 mm
Candida albicans [7]
  inhibition zone (IZ): 9.5 mm
Candida albicans [8]
  inhibition zone (IZ): 13.9 mm
Candida albicans [9]
  inhibition zone (IZ): 14.9 mm
Candida albicans [10]
  growth inhibition (GI): Active
Candida albicans [11]
  growth inhibition (GI): inactive
Candida albicans [12]
  MIC: 0.25 µg/mL (≈ 0.219 µM)
Candida albicans [13]
  inhibition zone (IZ): 13.8 mm
Candida albicans [14]
  inhibition zone (IZ): 15.7 mm
Candida albicans [15]
  growth inhibition (GI): inactive
Candida albicans [16]
  MIC: 0.5 µg/mL (≈ 0.438 µM)
Candida albicans [17]
  inhibition zone (IZ): 6.8 mm
Candida albicans [18]
  inhibition zone (IZ): 14.6 mm
Candida albicans [19]
  inhibition zone (IZ): 13.2 mm
Candida albicans [20]
  MIC: 0.015 µg/mL (≈ 0.0132 µM)
Candida albicans [21]
  MIC: ≤ 0.03 µg/mL
Candida albicans [22]
  inhibition zone (IZ): 6.7 mm
Candida albicans [23]
  inhibition zone (IZ): 12.8 mm
Candida albicans [24]
  inhibition zone (IZ): 14.2 mm
Candida albicans [25]
  inhibition zone (IZ): 8.5 mm
Candida albicans [26]
  inhibition zone (IZ): 7.1 mm
Candida albicans [1]
  MIC: 0.5 µg/mL (≈ 0.438 µM)
Candida albicans [2]
  MIC: ≤ 0.002 µg/mL
Candida albicans [27]
  inhibition zone (IZ): 13.2 mm
Candida albicans [28]
  MIC: 0.06 µg/mL (≈ 0.0526 µM)
Candida albicans [29]
  inhibition zone (IZ): 9.4 mm
Candida albicans [30]
  inhibition zone (IZ): 8.8 mm
Candida albicans [31]
  inhibition zone (IZ): 7.7 mm
Candida albicans [32]
  inhibition zone (IZ): 15.9 mm
Candida albicans [33]
  inhibition zone (IZ): 7 mm
Candida albicans [34]
  Activity: Active
Candida albicans [35]
  growth inhibition (GI): inactive
Candida albicans [36]
  Activity: inactive
Candida albicans [37]
  inhibition zone (IZ): 9.9 mm
Candida albicans [38]
  MIC: ≤ 0.015 µg/mL

## OC(Cn1cncn1)(Cn1cncn1)c1ccc(F)cc1F [FLUCONAZOLE]
Candida albicans [39]
  Activity: Active
Candida albicans [12]
  MIC: ≤ 0.125 µg/mL
Candida albicans [16]
  MIC: ≤ 0.125 µg/mL
Candida albicans [20]
  MIC: 0.25 µg/mL (≈ 0.816 µM)
Candida albicans [21]
  MIC: 0.125 µg/mL (≈ 0.408 µM)
Candida albicans [28]
  MIC: ≤ 0.125 µg/mL
Candida albicans [40]
  Activity: Active
Candida albicans [38]
  MIC: ≤ 0.25 µg/mL
